High-throughput results as filed in PubChem.
Only some compounds are listed: those with a hit (about 3.4% of all), similar ones and a draw of the others.
SF-1 act = SF-1 (human) activation | activation, % at 10 µM | actives 1.9% (n = 65,000) | CHO-K1 Gal4-SF-1 LBD luciferase reporter; % increase over DMSO SF-1-specific signal | Q13285;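 active means activation above the mean activation of all tested compounds plus 3 SD, cut at about 50% in these data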
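Material: CHO-K1 cells with Gal4–hSF-1 LBD chimera plus Gal4-driven luciferase / Input: 4,000 CHO-K1 cells per well / Incubation: compound exposure 20 h at 37 °C / Signal: luminescence read 15 min after SteadyLite luciferase reagent, after room-temperature equilibration / Read-out: percent activation versus DMSO / Benchmarks: DMSO negative control and −SF1 background wells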
WNV protease inh = inhibitors of West Nile virus NS2B-NS3 protease; WNV NS2B-NS3 protease, fluorogenic substrate Ex360/Em465; active compounds read low; P06935; actives 0.18% (n = 65,000); z-score (no concentration beside the values); AID 577; in the data active means z-score below about -3
RORA act = activators of human nuclear receptor RORA; actives 1.5% (n = 65,000); activation, % at 10 µM; CHO-K1 Gal4-RORA LBD luciferase reporter, luminescence; percent increase over mock-subtracted basal signal; P35398;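 active means activation above the mean of all tested compounds plus 3 SD, cut at about 49% in these data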;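 further: 0% = DMSO-treated RORA cells and 100% = added signal equal to DMSO minus mock-transfected cells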
Target sequence (P35398 whole entry, looked up, the tested form may be a part): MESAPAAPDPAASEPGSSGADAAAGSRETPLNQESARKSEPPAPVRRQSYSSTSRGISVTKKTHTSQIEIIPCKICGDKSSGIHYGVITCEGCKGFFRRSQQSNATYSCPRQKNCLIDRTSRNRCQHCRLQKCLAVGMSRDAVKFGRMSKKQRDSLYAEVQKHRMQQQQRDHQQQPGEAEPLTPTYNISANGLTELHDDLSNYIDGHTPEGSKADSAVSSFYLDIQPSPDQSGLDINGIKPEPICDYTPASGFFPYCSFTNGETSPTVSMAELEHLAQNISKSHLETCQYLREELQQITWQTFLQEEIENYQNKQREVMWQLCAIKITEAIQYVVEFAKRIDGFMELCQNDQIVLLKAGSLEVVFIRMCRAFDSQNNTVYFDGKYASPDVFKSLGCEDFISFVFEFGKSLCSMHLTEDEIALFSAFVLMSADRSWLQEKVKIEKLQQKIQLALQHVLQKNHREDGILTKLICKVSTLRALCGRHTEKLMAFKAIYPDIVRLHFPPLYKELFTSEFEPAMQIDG
JNK3 blocker = JNK3 (human) kinase inhibition; inhibition, % at 8 µM; purified JNK3 kinase activity, HTS; P53779; actives 0.61% (n = 60,000); in the data active means inhibition above about 17%;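 further: 0% = DMSO and 100% = reference inhibitor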
ROCK2 blocker = inhibitors of human Rho kinase 2. O75116. purified ROCK2, Kinase-Glo ATP depletion luminescence. inhibition, % at 6 µM. actives 0.35% (n = 60,000);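 active means inhibition above the screen-wide mean inhibition plus 3 SD, cut at about 18% in these data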;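 further: plate controls were DMSO wells for no effect and Y-27632 control wells after no-enzyme background subtraction for full effect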
PKA inh = PKA (human) kinase inhibition; inhibition, % at 6 µM; P17612; PKA Kemptide phosphorylation, Kinase-Glo ATP luminescence; actives 0.1% (n = 65,000);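 active means inhibition above the screen-wide mean inhibition plus 3 SD, cut at about 21% in these data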
The depositor's hits bear a star.

O=C(c1ccc2c(c1)c(=O)oc1ccccc12)N1CCCCC1 was read as SF-1 act 41.9, WNV protease inh -0.61, RORA act 49.9*, JNK3 blocker -3.6, ROCK2 blocker -2.3 and PKA inh -3.9.
For Cc1ccc(/C=N/c2sc3c(c2C#N)CCC3)s1 the results were SF-1 act -16.2, WNV protease inh 0.02, RORA act 21.6 and PKA inh 4.5.
Cc1ccnc(NC(=O)CCC(=O)N(CC(=O)NC2CCCCC2)CC2CCCO2)c1 (stereo not given) was read as SF-1 act 5.7, WNV protease inh -1.03, RORA act 11.5, JNK3 blocker 0.1, ROCK2 blocker 5.3 and PKA inh 8.8.
Screening COC(=O)c1ccc(Cn2cnc3c(sc4nc(N5CCOCC5)c5c(c43)CCCC5)c2=O)o1 returned SF-1 act -0.6, WNV protease inh -0.6, RORA act -16.3, JNK3 blocker -0.1, ROCK2 blocker 5.7 and PKA inh 8.3.
Cc1ccc2oc(Nc3nc(C)cc(C)n3)nc2c1 was read as SF-1 act 21.9, WNV protease inh -1.13, RORA act 52.2*, JNK3 blocker -0.2, ROCK2 blocker 5.4 and PKA inh 5.6.
Screening O=C(NCc1cccs1)c1noc2c1CCCC2 returned SF-1 act 4.1, WNV protease inh -1.23, RORA act 55.0*, JNK3 blocker 1.8, ROCK2 blocker 4.8 and PKA inh 5.2.
Screening C=CCN=C(NC#N)SCC(=O)c1cccc(OC)c1 returned SF-1 act 36.3, WNV protease inh -1.09, RORA act 23.0, JNK3 blocker 0.0, ROCK2 blocker 17.0 and PKA inh 4.7.
Screening COc1ccc2c(c1)CCc1c(C(=O)NCCN3CCOCC3)noc1-2 returned SF-1 act -3.0, WNV protease inh 2.12, RORA act 18.6, JNK3 blocker 4.0, ROCK2 blocker -5.9 and PKA inh 9.5.
O=C(NCc1nc(-c2ccccc2)no1)c1cccs1 was read as SF-1 act 5.0, WNV protease inh 0.12, RORA act 3.5, JNK3 blocker -3.8, ROCK2 blocker 2.5 and PKA inh 0.8.
Cc1ccc(OCCOCCn2ccnc2)c(Br)c1 was read as SF-1 act 3.7, WNV protease inh -0.25, RORA act 14.9, JNK3 blocker -2.2, ROCK2 blocker 4.9 and PKA inh 1.5.
`O=C(Nc1ccc2oc(-c3ccccc3)nc2c1)c1cccnc1` gave SF-1 act 71.4*, WNV protease inh -1.03, RORA act 70.6*, JNK3 blocker 6.2, ROCK2 blocker 3.7 and PKA inh 8.7.
For CC(=O)c1c(C)[nH]c(C(=O)OC2CCCCC2=O)c1C (stereo not given) the results were SF-1 act 2.5, WNV protease inh -0.64, RORA act -14.6, JNK3 blocker 4.0, ROCK2 blocker -0.1 and PKA inh -2.7.
CCc1ccc(C(=O)NC2CCCCC2)s1 was read as SF-1 act 59.0*, WNV protease inh -0.23, RORA act 55.3*, JNK3 blocker -3.6, ROCK2 blocker 6.6 and PKA inh 6.8.
Screening COc1cccc(-c2nnc(Nc3nc4c(F)cccc4s3)o2)c1 returned SF-1 act 51.4*, WNV protease inh 1.49, RORA act 28.1, JNK3 blocker -10.0, ROCK2 blocker -6.7 and PKA inh -7.0.
Screening c1ccc2[nH]c(SN3CCOCC3)nc2c1 returned SF-1 act -10.0, WNV protease inh -0.93, RORA act 0.3, JNK3 blocker 1.3, ROCK2 blocker 8.6 and PKA inh 5.2.
Screening CCc1ccc2oc(-c3cccc(NC(=O)c4cccnc4)c3)nc2c1 returned SF-1 act 31.5, WNV protease inh -0.29, RORA act 58.2* and PKA inh -0.7.
For CCN(CC)S(=O)(=O)c1cc(C(=O)Nc2nncs2)c(Cl)cc1Cl the results were SF-1 act -12.6, WNV protease inh 0.6, RORA act -18.3, JNK3 blocker -3.9, ROCK2 blocker 2.1 and PKA inh -5.1.
For O=c1c2ccccc2nc2ccc(NCc3ccco3)nn12 the results were SF-1 act 8.9, WNV protease inh -1.07, RORA act 53.2*, JNK3 blocker 0.8, ROCK2 blocker 0.4 and PKA inh 1.2.
`COc1ccc(OC)c2sc(NC(=O)c3ccc(Br)s3)nc12` gave SF-1 act 53.3*, WNV protease inh -1.55, RORA act -6.4, JNK3 blocker -5.8, ROCK2 blocker -0.8 and PKA inh 4.0.
`Cn1c(-c2ccc(Br)o2)nc2ccccc21` gave SF-1 act 75.8*, WNV protease inh 0.01, RORA act 72.6*, JNK3 blocker -7.5, ROCK2 blocker -24.3 and PKA inh -12.7.
